Assays:
[1] = test system: A431 cells; test: TAMRA-peptides internalization assay, confocal microscopy of living cells; assay type: cell-based, human
Procedure, shortened: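 A431 cells (2.5 × 10^5) were seeded in coverslip-bottom imaging dishes in DMEM with 10% FBS. After 6 h, serum-deprived medium with N-terminal 5(6)-TAMRA-labeled test peptides (20 μg/ml) was added for 5 min or overnight, with free TAMRA (1.7 μM) as control. Living cells were gently washed and imaged by confocal microscopy with a 63x objective, 561 nm laser and white light, taking z-planes every 0.8 μm.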

[2] = test system: A431 cells; test: Cell detachment assay; assay type: cell-based, human; settings: overnight with 20 μg/ml peptides or 20 μM W-7/W-12, then 1 mM EGTA, n = 3
Procedure, shortened: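 A431 cells (DMEM, 2 mM L-glutamine, 10% FBS, 37 °C, 5% CO2) were seeded at 10^6 per 60 mm dish in 10% FBS. After 6 h, test peptides (20 μg/ml) or W-7/W-12 (20 μM) in DMSO were added in serum-deprived medium overnight, with 0.2–0.4% DMSO vehicle controls. Cells were then exposed to 1 mM EGTA, and detached cells in aliquots were counted in a Neubauer chamber over time. Values are mean ± SEM percent detached, n = 3.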

[3] = test system: hepatocarcinoma cells; settings: EGF-dependent vs basal EGF-independent proliferation; cited from earlier work
[4] = test system: A431 cells; test: Artificial wound healing assay; assay type: cell-based, human; settings: for effect of W-7/W-12 on cell migration in the absence of EGF: 20 μM, no EGF, time-lapse 48 h, n = 3
[5] = test system: A431 cells; test: Anchorage-independent growth assay in soft agar; assay type: cell-based, human; settings: 14 days, n = 4; for effect on size and number of colonies grown in soft agar: 20 μM W-7 or 25 μM W-12, 10% FBS, colonies >60 μm
Procedure, shortened: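 A431 cells (10^5 per 60 mm dish) suspended in DMEM ± 10% (v/v) FBS with 10 mM NaOH-Hepes pH 7.5 in 0.3% agarose, layered over 0.5% agarose. Fed every 72–96 h with fresh medium ± 10 nM EGF, 20 μM W-7 or 25 μM W-12 in DMSO; vehicle 0.4% DMSO. Imaged at day 14 with a 4x objective; colonies ≥60 μm counted.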

Compound	membrane blebbing (initiation of apoptosis) of treated cells [1]	effect on cell detachment with EGTA [2]	effect of W-7 on proliferation of hepatocarcinoma cells [3]	effect of W-7/W-12 on cell migration in the absence of EGF [4]	effect on size and number of colonies grown in soft agar [5]	delayed action of EGF on the initiation of cell migration ([4]; 10 nM EGF, n = 9)	effect of EGF on anchorage-independent growth in soft agar ([5]; 10 nM EGF)
5(6)-carboxytetramethylrhodamine [free TAMRA]	not observed						
NCCCCCCNS(=O)(=O)c1cccc2c(Cl)cccc12 [W-7, N-(6-aminohexyl)-5-chloro-1-naphthalenesulfonamide]		only partially	inhibits EGF-dependent but not basal EGF-independent proliferation of hepatocarcinoma cells	increased the initial migration rate of the cells, particularly with the high affinity inhibitor W-7	strongly inhibits		
NCCCCNS(=O)(=O)c1ccc2ccccc2c1 [W-12, N-(4-aminobutyl)-2-naphthalenesulfonamide]		only partially		increased the initial migration rate of the cells	very low effect		
EGF: epidermal growth factor						11.5 ± 1.4 h	particularly decreasing the size of the colonies

Source: PMC7215194 (Heliyon, 2020)
